Compound activity deposited in PubChem by several laboratories.
NPY-Y2 antag = NPY-Y2 (human) receptor antagonism; AID 793; 140,000 compounds, 0.99% hits; NPY-Y2 expressing cells, antagonist mode; inhibition, % at 2.7 µM;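 note: 0% = vehicle with agonist challenge and 100% = reference antagonist with challenge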
EP2 antag = blocks the human prostaglandin E2 receptor EP2; P43116; C6 glioma cells expressing human EP2, cAMP TR-FRET; cells stimulated with saturating PGE2; inhibition, % at 25 µM; 260,000 compounds, 0.52% hits; AID 1422;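 active = percent inhibition above 40 after rounding to a whole number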;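 note: rat C6 glioma host cells with rolipram phosphodiesterase inhibitor present; the protocol text gives 20 µM as final concentration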
NPY-Y1 antag = antagonists of human neuropeptide Y receptor Y1; P25929; HEK293-CNG Y1 cells, membrane potential fluorescence; NPY at EC95, then isoproterenol; inhibition, % at 3.6 µM; 200,000 compounds, 1% hits; AID 1040;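 active = inhibition above the campaign mean inhibition of all tested compounds plus 3 SD, cut at about 20% in these data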;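 note: 0% = DMSO wells given NPY plus isoproterenol and 100% = isoproterenol alone without NPY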
Target sequence (P25929 whole entry, looked up): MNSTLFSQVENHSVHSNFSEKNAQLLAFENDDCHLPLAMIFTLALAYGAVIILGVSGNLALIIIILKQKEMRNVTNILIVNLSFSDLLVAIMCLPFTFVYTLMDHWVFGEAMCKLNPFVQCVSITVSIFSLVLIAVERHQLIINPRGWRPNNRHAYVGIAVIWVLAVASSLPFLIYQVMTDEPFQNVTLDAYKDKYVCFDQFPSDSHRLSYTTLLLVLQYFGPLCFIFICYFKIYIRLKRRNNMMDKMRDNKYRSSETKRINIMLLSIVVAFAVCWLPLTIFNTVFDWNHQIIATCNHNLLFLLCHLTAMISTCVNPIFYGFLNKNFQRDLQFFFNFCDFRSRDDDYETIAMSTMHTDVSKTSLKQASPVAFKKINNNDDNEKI
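Material: HEK293 Y1/CNG channel cell line; also added: NPY (25 nM), isoproterenol (1 µM), Ro 20-1724 (25 µM); doses: one concentration, 3.6 µM, in 0.4% DMSO; schedule: compound incubation 1 h at room temperature, readout 45 min post-stimulation; technique: membrane potential fluorescence; measure: fluorescence ratio normalized to % inhibition between controls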
EP2 modulator = modulators of human EP2 prostaglandin E2 receptor | P43116 | EP2-expressing cells, cAMP HTRF FRET, PGE2 co-stimulation | induction, % at 25 µM | 260,000 compounds, 0.83% hits | AID 940;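 active = compounds whose cAMP rise, as percent of the full-agonist control response, exceeds 60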;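 note: rat C6 glioma line stably carrying human EP2 under a CMV promoter; the protocol text gives 20 µM as final concentration; 100% = response of wells given 1 µM PGE2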
NPY-Y1 PAM-ag = potentiators or agonists of human neuropeptide Y receptor Y1; activation, % at 3.6 µM; NPY-Y1 expressing cells, potentiator/agonist activation; 220,000 compounds, 0.37% hits; in the data active = activation above about 33%, passing the limit was not always enough;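 note: cells stimulated with NPY at EC10 then isoproterenol at EC100; 0% = low agonist plus stimulus and 100% = saturating agonist plus stimulus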
NPY-Y2 PAM-ag = potentiates or activates human NPY-Y2 receptor. P49146. activation, % at 3.6 µM. 220,000 compounds, 0.45% hits. cells expressing NPY-Y2, potentiator/agonist read-out; in the data active = activation above about 27%;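 note: cells stimulated with NPY near EC25 plus isoproterenol at EC100; 0% = vehicle plus submaximal agonist and 100% = vehicle plus saturating agonist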
NPY-Y1 ant conf = human NPY-Y1 antagonism, confirmation | shares compounds with NPY-Y1 antag | HEK293-CNG NPY-Y1, membrane potential fluorescence, cAMP; NPY challenge against isoproterenol-raised cAMP | inhibition, % at 3.6 µM | 1,200 compounds, 21% hits; in the data active = inhibition above about 20%;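 note: 0% = vehicle with agonist plus stimulus and 100% = stimulus alone without agonist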
NPY-Y2 antag ct = counter-screen for NPY-Y1 antagonists: human NPY-Y2 antagonism. shares compounds with NPY-Y1 antag. HEK293 NPY-Y2 CNG membrane potential fluorescence; cells given NPY, then isoproterenol. inhibition, % at 3.6 µM. 1,200 compounds, 28% hits. AID 1255;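 note: 0% = DMSO with agonist challenge and 100% = reference antagonist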
An asterisk follows results filed as active; . = no result shown; ! = not confirmed by another sample. Only some compounds are listed: those with a hit (about 2.8% of all), similar ones and a draw of the others. Cut-off read from the data, not from the text of the source, unless noted: active = inhibition above about 17%; inactive = the rest.

SMILES	NPY-Y2 antag	EP2 antag	NPY-Y1 antag	EP2 modulator	NPY-Y1 PAM-ag	NPY-Y2 PAM-ag	NPY-Y1 ant conf	NPY-Y2 antag ct
O=C1N(Cc2cccc(Cl)c2)C[C@@H]2C[C@@H](c3ccc4nonc4c3)N3CCC[C@@]123	.	10	24*	17	-5	-16	10	9
CCc1nccn1S(=O)(=O)c1ccc2ccc(C)cc2c1	15	8	34*	-10	-36	-43	16	15
CCOc1cc(CNCCCN2CCOCC2)cc(Br)c1OCC(=O)Nc1cccc(C(F)(F)F)c1	12	16	27*	-51	-43	-29	17	24*
COc1ccc(CCNC(=O)Cn2c(=O)n(C(C)C)c3ncccc32)cc1OC	.	8	.	-5	.	.	.	.
CCCNC(=O)CN1CCC2(CC1)NC(=O)c1ccccc1O2	.	.	.	-80	.	.	.	.
COc1ccc(OC)c(NC(=O)C2CCCN(S(=O)(=O)c3ccc(C)cc3)C2)c1 (stereo not drawn)	.	16	.	-50	.	.	.	.
Cc1nn(C)cc1S(=O)(=O)Nc1ccccc1OCCN1CCC(C)CC1	.	3	.	1	.	.	.	.
Cc1ccc(NC(=O)c2oc3ccccc3c2N)cc1	.	5	.	-40	.	.	.	.
COc1ccc(C2c3[nH]c4ccccc4c3CCN2Cc2cccn2-c2ncccn2)cc1C (stereo not drawn)	.	5	67*	-14	-12	-4	41*	32*
CCN(CC)CCSc1nc2ccccc2c(=S)n1-c1ccccc1	.	11	57*	9	-50	-30	20*	24*
Cc1ccccc1CN(C)C(C)C(=O)Nc1ccccc1F (stereo not drawn)	.	10	23*	41	-1	-16	17	8
C/C(=N\Nc1nc2ccccc2[nH]1)c1cc2ccccc2o1	11	13	33*	0	-83	-27	11	17*
O=C1N(c2ccccc2)C[C@@H]2C[C@@H](c3cc4ccccc4o3)N3CCC[C@@]123	.	4	27*	-26	-8	-5	18	12
Cc1cc(C)c2c(NCc3cccc4cccnc34)n[nH]c2n1	.	5	.	-16	.	.	.	.
CCC/C=C(\CCC)C(NC(=O)OCC(C)C)c1ccc(C(=O)OC)cc1 (stereo not drawn)	14	23	22*	40	-41	-7	27*	26*
Clc1ccc(-c2csc(Nc3ccccc3)[n+]2Cc2ccco2)c(Cl)c1	.	4	32*	49	-6	-10	23*	12
Cc1ccc(NC(=O)CN(C)CC(=O)Nc2ccccc2-c2ccccc2)cc1	.	-1	1	22	6	-6	.	.
Cc1ccc(-c2noc(COc3ccccc3C)n2)cc1	14	8	22*	32	-13	-2	9	13
Brc1ccc(-c2csc(/N=C/N3CCCC3)n2)cc1	.	2	32*	-31	-11	-27	31*	13
Cc1ccc(NC(=O)C(c2ccccc2)C2CCCC2)cc1 (stereo not drawn)	5	5	24*	3	-33	2	7	5
Cc1ccccc1-c1nc(CS(=O)(=O)CC(=O)NCc2ccccc2)c(C)o1	7	8	6	18	-24	-14	.	.
O=C(COC(=O)CCC(=O)c1ccc2c(c1)OCCO2)NCc1ccc2c(c1)OCO2	7	12	21*	7	-28	-12	12	9
CCc1cc2cc3c(cc2nc1SCC(=O)Nc1ccc(C)cc1C)OCO3	.	32	.	20	.	.	.	.
Cc1cccc(OCc2nnc(SCC(=O)NCc3ccc4c(c3)OCO4)n2C)c1C	.	7	.	34	.	.	.	.
Cc1ccc(NC(=O)/C(=C/c2cccc(Br)c2)NC(=O)c2ccco2)cc1	3	4	0	13	13	-11	.	.
SMILES	NPY-Y2 antag	EP2 antag	NPY-Y1 antag	EP2 modulator	NPY-Y1 PAM-ag	NPY-Y2 PAM-ag	NPY-Y1 ant conf	NPY-Y2 antag ct
COc1ccc(C(=O)Nc2ccc(S(=O)(=O)Nc3nccnc3OC)cc2)cc1	-1	11	0	-2	-4	-2	.	.
CCC1(CC)Cc2ccccc2C(C2=C(O)CC(C)(C)CC2=O)=N1	3	12	8	17	20	6	.	.
O=C(NC1CCCC1)C(c1ccccc1F)N(C(=O)Cc1cccs1)c1ccc2c(c1)OCCO2 (stereo not drawn)	8	16	20*	44	-8	5	10	8
O=C(O)c1ccccc1N(Cc1ccccc1)C(=O)CO/N=C/c1ccccc1	15	7	22*	1	-31	-24	10	10
O=c1cc(CN2CCN(c3ccccc3)CC2)c2c(ccc3ccccc32)o1	5	6	44*	9	-131	-5	36*	57*
Cc1cccc(NC(=O)c2cc(Cl)nc3ccccc23)c1	16	.	24*	-11	-107	-58	8	12
COc1ccc(C2=NOC(C(=O)NCc3ccc(F)cc3)C2)cc1 (stereo not drawn)	6	.	41*	2	-23	-10	5	17
CN(C)c1ccc(N=Nc2ccccc2C(=O)OCC(=O)NC2CCCC2)cc1	2	7	2	1	12	11	.	.
CC(C)CN1CCN(Cc2cccn2-c2ccc(Cl)cn2)CC1CCO (stereo not drawn)	.	5	33*	18	-19	-21	8	8
C=CCNC(=O)CCCSc1nc(-c2ccco2)cc(C(F)(F)F)n1	.	12	.	-92	.	.	.	.
O=C(CN1CCC(Nc2nc(C(F)(F)F)cc(=O)[nH]2)CC1)Nc1cccc2ccccc12	.	11	.	-80	.	.	.	.
CCCCCC1C(=O)CCC1CC(=O)OC (stereo not drawn)	.	10	.	13	.	.	.	.
COc1cccc2cc(-c3nc(-c4cccs4)cs3)c(=O)oc12	-2	19	0	53	-29	-20	.	.
Cc1cccc(C(=O)NCCNc2nc3cc(C)c(C)cc3cc2C)c1	.	12	45*	18	-103	-47	29*	33*
CC(Oc1ccccc1F)C(=O)Nc1ccc2ccccc2c1 (stereo not drawn)	14	10	14	-59	-30	-17	.	.
COc1ccc(NC(=O)c2ccco2)cc1NC(=O)c1ccc(Cl)cc1	.	14	.	0	.	.	.	.
CN(C)c1ccnc(N(Cc2ccccc2)Cc2ccccc2)c1C#N	8	10	39*	45	-33	-31	48*	83*
